Bioassay records: PubChem, SRMLSC
Yeast lifespan up – compounds extending yeast replicative lifespan, primary screen, S. cerevisiae, OD615; actives 0.68% (n = 130,000); inhibition of the nicotinamide effect, % at 10 µM; S. cerevisiae growth with nicotinamide; deaD strain in restrictive glucose medium;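 active = inhibition above a set limit, placed 3 SD over the median of all compounds, cut at about 26% in these data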
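Assay system: DeaD-strain S. cerevisiae. Medium: CSMM-D glucose medium, restrictive. Reagent: nicotinamide, 1.5 mM, co-present with compound. Compound: 10 µM single point, 0.25% DMSO. Schedule: culture preincubation 4 h, compound exposure 48 h, both 30 °C. Detection: absorbance at 615 nm.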
PostGolgi ctrl – growth inhibition of yeast control strain, primary screen, counter-screen for post-Golgi transport modulator project; actives 5% (n = 98,000); inhibition, % at 10 µM; efflux-deficient yeast background strain, growth absorbance A615, 16 h
PostGolgi yeast – phenotypic screen on post-Golgi transport, primary screen | inhibition, % at 10 µM | post-Golgi transport phenotypic cell assay | actives 0.9% (n = 98,000);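 also: yeast cells grown in 1536-well plates; yeast grown about 18 h at 30C before absorbance read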
BB579 growth dn – growth inhibitors of yeast BB579 in restrictive medium, primary screen, yeast lifespan-shortening project, S. cerevisiae. OD615, 48 h. inhibition, % at 10 µM. actives 0.51% (n = 140,000). AID 804, 2007;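 active = inhibition above a set limit, 3 SD over the mean compound inhibition, cut at about 44% in these data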
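System: DeaD yeast strain BB579; buffer or medium: CSMM-D dextrose restrictive medium; technique: OD at 615 nm; schedule: 4 h cell preincubation, 48 h compound exposure, 30 °C humidified; doses: single 10 µM dose; controls: amphotericin B 10 µg/mL, positive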
Each line names hits and unclear results; the compound was inactive in the other large screens. The full list was thinned out, with hits kept by preference. Rule as the data show it, unless noted: active = inhibition above about 30%; inactive = the rest.

Cc1ccc(CCNC(=O)Cn2cccc2)cc1	none
C=CCn1c(SCC(=O)Nc2nnc(CC)s2)nnc1-c1ccco1	none
Cc1onc(-c2ccccc2)c1C(=O)Nc1nc(-c2ccccc2)cs1	PostGolgi ctrl 34.1
O=C1C2CC=CCC2C(=O)N1Cc1ccccc1Cl (configuration not stated)	none (no result: PostGolgi ctrl, PostGolgi yeast)
O=C1CC(O)(C(F)(F)F)Oc2c1ccc1ccccc21 (configuration not stated)	PostGolgi ctrl 37
CC1CCc2c(sc3ncnc(NCCCOC(C)C)c23)C1 (configuration not stated)	PostGolgi ctrl 32
Cc1ccc(N(CC(O)Cn2c3ccccc3c3ccccc32)S(C)(=O)=O)cc1 (configuration not stated)	PostGolgi ctrl 51
Cc1nc(Nc2ccc(Cl)cc2Cl)sc1C(=O)Nc1ccccc1	none (no result: PostGolgi ctrl, PostGolgi yeast)
O=S(=O)(Nc1cccc(-c2cn3cccnc3n2)c1)c1ccc(F)cc1	none (no result: PostGolgi ctrl, PostGolgi yeast)
CCCC(=O)Nc1ccc(C(=O)Nc2nnc(COCC)s2)cc1	none (no result: Yeast lifespan up, PostGolgi ctrl, PostGolgi yeast)
O=C(/C(=N\Nc1ccccc1)Sc1nnnn1-c1ccccc1)c1ccccc1	Yeast lifespan up 30 (no result: PostGolgi ctrl, PostGolgi yeast)
O=C(Nc1scc(-c2ccc(F)cc2)c1C(=O)O)c1ccco1	Yeast lifespan up 97.3
Cc1ccc2nc3c(nc2c1)-c1ccccc1C3=O	BB579 growth dn 59
O=C(/C=C/c1cccnc1)c1ccc(NC(=O)c2cccc(Br)c2)cc1	PostGolgi ctrl 40
CN1CCCN(C(=O)Cc2c(Cl)cccc2Cl)c2nc3ccccc3nc21	PostGolgi ctrl 43.5
CCOc1ccc(NS(=O)(=O)c2ccc3[nH]cc(C(=O)NC(C)CC)c(=O)c3c2)cc1 (configuration not stated)	none
Cc1cc(C)cc(-n2c(SCC(=O)NCc3ccco3)nc3ccccc3c2=O)c1	Yeast lifespan up 56
CC1CC(C)CN(c2ncc3c(n2)CC(c2ccccc2)CC3=O)C1 (configuration not stated)	PostGolgi ctrl 50
Cc1ccc(C(C)C)cc1OCCCCN1CCCC1	none (no result: PostGolgi ctrl, PostGolgi yeast)
COc1ccc2c(=O)c3c(=O)n(Cc4ccco4)c(-c4cc(OC)c(OC)c(OC)c4)nc3oc2c1	none (no result: Yeast lifespan up, PostGolgi ctrl, PostGolgi yeast)
CS(=O)(=O)C1=NSC2=NC(=O)/C(=C\c3ccc(-c4ccccc4)o3)C(=N)N21	none (no result: PostGolgi ctrl, PostGolgi yeast)
COc1ccc(-c2nc(-n3c(C)c(C(C)=O)c(C(C)=O)c3C)sc2C)cc1OC	none
O=S(=O)(c1ccccc1)N1CCN(C2CCN(Cc3ccccc3)CC2)CC1	none
O=C1CCCc2ccccc2N1Cc1c(Cl)cccc1Cl	PostGolgi ctrl 41.5
COC(=O)/C=C1/SC(=NC(=O)c2ccccc2)NC1=O	Yeast lifespan up 28 (no result: PostGolgi ctrl, PostGolgi yeast)
CC1CCN(C(=O)CSc2nc3ccccc3c(=O)n2Cc2ccc3c(c2)OCO3)CC1	PostGolgi ctrl 43.5
Cc1ccc(-c2c(C#N)c(N)nc3c2CCCC3)s1	none
O/N=C/c1cc(Cl)ccc1OCc1cccc2ccccc12	PostGolgi ctrl 61, BB579 growth dn 76
Cc1ccccc1-n1nnnc1Sc1nnnn1-c1ccccc1	Yeast lifespan up 39
Cc1ccc(-c2noc(CN3CCCCC3)n2)cc1	none
CCC(=O)Nc1cccc(C(=O)/C=C/c2cc(Br)ccc2OC)c1	PostGolgi ctrl 80.6
Clc1ccc(-c2noc(CN3CCCC3)n2)cc1	PostGolgi ctrl 37.1
O=C(COC(=O)c1ccccc1Nc1ccccc1)NCc1ccco1	PostGolgi ctrl 32
Cn1c(CCCCCN)nc2ccccc21	Yeast lifespan up 30.4
CCCCNC(=O)CS(=O)Cc1nc(-c2ccc(C)cc2)oc1C (configuration not stated)	none
COc1ccc(OCC(=O)NCCCN2CCOCC2)cc1	none (no result: Yeast lifespan up, PostGolgi ctrl, PostGolgi yeast)
CC1=C(C(=O)OC2CCCCC2)C(c2ccco2)C2=C(CC(C)(C)CC2=O)N1 (configuration not stated)	PostGolgi ctrl 40.5
Cc1ccccc1OCC(=O)NCCN1CCCC1	PostGolgi ctrl 35
O=C(CCc1ccccc1O)N/N=C/c1ccc(Sc2cccc3cccnc23)o1	none
COC(=O)CSc1nnnn1-c1ccccc1	none
CCOc1ccccc1CNC(=O)c1c([N+](=O)[O-])c(C)nn1C	none (no result: PostGolgi ctrl, PostGolgi yeast)
COc1ccc(OC)c(C2=Nn3c(nnc3-c3cc(OC)c(OC)c(OC)c3)SC2)c1	none
